# According to article PMC6977340 (Clinical Pharmacology and Therapeutics, 2019):
# Key:
# Aβ42 = conditions: cited from earlier work
# CSF Aβ40 [1] = conditions: multiple-ascending doses over 28 days, healthy subjects ref 32; cited from earlier work
# Aβ37 = conditions: cited from earlier work
# Aβ38 = conditions: cited from earlier work
# [2] = Safety/tolerability, B7991002 multiple-ascending dose study; assay type: in vivo, human; conditions: doses up to 360 mg q.d. for up to 14 days, healthy young and elderly subjects
# In short: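 Healthy subjects aged 18–55 and elderly subjects aged 65–85 took oral doses once daily for 14 days, with about 10 per cohort and placebo control. Dosing was fasted on days 1, 7 and 14, otherwise >1 h from breakfast. Investigators recorded adverse events with severity and causality, plus laboratory tests, physical examinations, ECG monitoring and vital signs.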
# [3] = Plasma pharmacokinetics, B7991001 single-ascending dose incl. food effect; assay type: in vivo, human; conditions: 120 mg fed vs fasted
# [4] = Plasma and CSF pharmacokinetics, B7991002 multiple dose; assay type: in vivo, human; conditions: for PF-06648671 concentration in CSF, mean: day 14, nonelderly
# CSF Aβ42 = assay: PK/PD indirect-response model, CSF Aβ42; assay type: in vivo, human
# In short: (§1)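 Population PK/PD fit in NONMEM (FOCE with interaction) for healthy adults. Inputs: serial CSF via lumbar catheter, 2 h predose to 36 h after one fasted oral 150 or 300 mg dose; single lumbar punctures at baseline and day 14 in 40–360 mg q.d. cohorts. Fixed two-compartment PK gave individual plasma concentrations. Indirect-response model: sigmoid inhibition (Aβ40/42) or stimulation (Aβ37/38) of production, with kout turnover. Fixed placebo-drift terms.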
# CSF Aβ40 [5] = assay: PK/PD indirect-response model, CSF Aβ40; assay type: in vivo, human
# In short: as §1
# CSF Aβ38 = assay: PK/PD indirect-response model, CSF Aβ38; assay type: in vivo, human
# In short: as §1
# CSF Aβ37 = assay: PK/PD indirect-response model, CSF Aβ37; assay type: in vivo, human
# In short: as §1
# plasma Aβ = assay: Plasma Aβ levels after single doses; assay type: in vivo, human; conditions: following single doses
# [6] = system: Aβ42, Aβ40, Aβ37 and Aβ38; conditions: cited from earlier work
# Notch = conditions: cell-based assays ref 36; cited from earlier work
# [7] = system: Aβ42 within the brain and CSF; conditions: acute oral administration ref 36; cited from earlier work
# [8] = multiple-ascending doses over 28 days, healthy subjects ref 32
# [9] = single dosing, healthy subjects ref 33
compound,measurement,setting,value
CNc1nc(Nc2ccc(-n3cnc(C)n3)c(OC)c2)nc2c1CC[C@H]2c1ccc(F)cc1 [BMS‐932481],Decrease in CSF Aβ42,Aβ42; [8],up to 77%
same,Decrease in Aβ42,Aβ42; [9],up to 50%
same,Decrease in CSF Aβ40,CSF Aβ40 [1],≤ 74%
same,Increase in CSF Aβ37,Aβ37; [8],up to 545%
same,Increase in Aβ37,Aβ37; [9],up to 12 fold
same,Increase in CSF Aβ38,Aβ38; [8],≤ 69%
same,Increase in Aβ38,Aβ38; [9],≤ 2 fold
COc1nc(/C=C/c2nc3n(n2)CCC[C@H]3c2ccccc2C(F)(F)F)ccc1-n1cnc(C)c1 [E2212],Decrease in Aβ42 AUC0–24 hours values,Aβ42; single-ascending doses ref 35,up to 44.1%
"Cc1cn(-c2ccc3n(c2=O)CCN([C@@H](C)[C@@H]2CC[C@H](c4cc(F)c(Cl)cc4C(F)(F)F)O2)C3=O)cn1 [PF-06648671, 2‐[(1S)‐1‐{(2S,5R)‐5‐[4‐chloro‐5‐fluoro‐2‐(trifluoromethyl)phenyl]tetrahydrofuran‐2‐yl}ethyl]‐7‐(4‐methyl‐1H‐imidazol‐1‐yl)‐3,4‐dihydro‐2H‐pyrido[1,2‐a]pyrazine‐1,6‐dione]",Safety profile,[2],good safety profile
same,Delay of median Tmax with food,[3],3 h
same,"PF-06648671 concentration in CSF, mean","[4]; 40 mg q.d., CV 81%",3.49 ng/mL
same,"PF-06648671 concentration in CSF, mean","[4]; 360 mg q.d., CV 31%",27.85 ng/mL
same,CSF penetration,[4]; CSF:plasma ratio at day 14 about equal to unbound fraction,excellent CSF penetration
same,Predicted reduction in CSF Aβ42 levels,CSF Aβ42; 75 mg,50%
same,Predicted reduction in CSF Aβ42 levels,CSF Aβ42; 300 mg,65%
same,IC50,"CSF Aβ42; Homo sapiens, read-out: IC50, plasma concentration at half Imax, Aβ42",0.421 µg/mL
same,"Imax, maximum inhibition achievable, Aβ42",CSF Aβ42; PK/PD model estimate,0.744
same,"k out, first-order turnover constant of Aβ42",CSF Aβ42; PK/PD model estimate,0.121 h⁻¹
same,Dose predicted to achieve an average 50% reduction in CSF Aβ42,"CSF Aβ42; steady state, PK/PD model",75 mg q.d.
same,IC50,"CSF Aβ40 [5]; Homo sapiens, read-out: IC50, plasma concentration at half Imax, Aβ40",1.23 µg/mL
same,"Imax, maximum inhibition achievable, Aβ40",CSF Aβ40 [5]; PK/PD model estimate,0.725
same,"k out, first-order turnover constant of Aβ40",CSF Aβ40 [5]; PK/PD model estimate,0.0835 h⁻¹
same,Dose predicted to achieve an average 50% reduction in CSF Aβ40,"CSF Aβ40 [5]; steady state, PK/PD model",250 mg q.d.
same,EC50,"CSF Aβ38; Homo sapiens, read-out: EC50, plasma concentration at half Emax, Aβ38",1.77 µg/mL
same,"k out, first-order turnover constant of Aβ38",CSF Aβ38; PK/PD model estimate,0.144 h⁻¹
same,"Emax, maximum response achievable, Aβ38","CSF Aβ38; PK/PD model estimate, large uncertainty",0.869
same,EC50,"CSF Aβ37; Homo sapiens, read-out: EC50, plasma concentration at half Emax, Aβ37",1.28 µg/mL
same,"Emax, maximum response achievable, Aβ37",CSF Aβ37; PK/PD model estimate,5.63
same,"k out, first-order turnover constant of Aβ37",CSF Aβ37; PK/PD model estimate,0.0964 h⁻¹
same,Predicted increase in CSF Aβ37,"CSF Aβ37; steady state, within simulated dose ranges",≤ 500%
same,Rebound effect of plasma Aβ levels over baseline,plasma Aβ,no rebound effect of plasma Aβ levels over baseline was observed
same,Effect on Aβ species in cell-based assays,[6],"reduced Aβ42 and Aβ40, with concomitant increases in Aβ37 and Aβ38"
same,Effect on cleavage of Notch or other substrates,Notch,without inhibiting the cleavage of Notch or other substrates
same,Effect on Aβ42 in animals,[7],reduced Aβ42 within the brain and CSF
